Source: ChEMBL document CHEMBL2417529, “An expedient, ionic liquid mediated multi-component synthesis of novel piperidone grafted cholinesterase enzymes inhibitors and their molecular modeling study” (Eur J Med Chem, 2013)

Experiments:
[1] = biological target: Cholinesterase (Equus caballus, UniProt P81908); assay: Inhibition of horse serum BChE using S-butyrylthiocholine chloride as substrate preincubated for 15 mins followed by substrate addition measured after 30 mins by Ellman's microplate assay
In short: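 Equine serum BChE preincubated with test samples in 0.1 M sodium phosphate buffer pH 8 for 15 min at 25 °C. DTNB added, then S-butyrylthiocholine chloride (14 mM stock). Colored product read at 412 nm 30 min after reaction start. Final DMSO 1%; triplicates; blank-corrected absorbance; % inhibition versus control; IC50 from five concentrations.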

[2] = Selectivity ratio of IC50 for electric eel AChE to IC50 for horse serum BChE
In short: (§1)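 Ratio of IC50s from Ellman microplate assays in 0.1 M sodium phosphate pH 8 with 1% final DMSO. AChE (Electrophorus electricus) used acetylthiocholine iodide; BChE (equine serum) used S-butyrylthiocholine chloride, each 14 mM stock. Enzyme and sample preincubated 15 min at 25 °C, then DTNB and substrate added. A412 read at 30 min in triplicate; IC50 from five concentrations.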

[3] = biological target: Acetylcholinesterase (Electrophorus electricus, UniProt O42275); assay: Inhibition of electric eel AChE using acetylthiocholine iodide as substrate preincubated for 15 mins followed by substrate addition measured after 30 mins by Ellman's microplate assay
[4] = Selectivity ratio of IC50 for horse serum BChE to IC50 for electric eel AChE; in short: as §1

Chain of Cholinesterase (P81908 whole entry): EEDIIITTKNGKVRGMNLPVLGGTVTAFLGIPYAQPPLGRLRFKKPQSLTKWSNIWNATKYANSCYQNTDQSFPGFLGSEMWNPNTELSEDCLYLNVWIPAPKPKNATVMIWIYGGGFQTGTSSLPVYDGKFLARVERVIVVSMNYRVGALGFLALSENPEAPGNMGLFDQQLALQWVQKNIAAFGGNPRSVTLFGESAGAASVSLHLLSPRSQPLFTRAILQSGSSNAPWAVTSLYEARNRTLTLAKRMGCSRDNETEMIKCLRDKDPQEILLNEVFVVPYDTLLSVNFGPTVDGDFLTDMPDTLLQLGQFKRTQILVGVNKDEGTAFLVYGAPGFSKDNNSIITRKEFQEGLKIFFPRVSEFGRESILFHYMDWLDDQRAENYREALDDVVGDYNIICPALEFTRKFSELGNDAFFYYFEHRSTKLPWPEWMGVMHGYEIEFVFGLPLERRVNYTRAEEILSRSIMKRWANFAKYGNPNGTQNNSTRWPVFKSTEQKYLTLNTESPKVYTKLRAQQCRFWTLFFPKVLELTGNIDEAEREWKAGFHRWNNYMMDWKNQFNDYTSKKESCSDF
Chain of Acetylcholinesterase (O42275 whole entry): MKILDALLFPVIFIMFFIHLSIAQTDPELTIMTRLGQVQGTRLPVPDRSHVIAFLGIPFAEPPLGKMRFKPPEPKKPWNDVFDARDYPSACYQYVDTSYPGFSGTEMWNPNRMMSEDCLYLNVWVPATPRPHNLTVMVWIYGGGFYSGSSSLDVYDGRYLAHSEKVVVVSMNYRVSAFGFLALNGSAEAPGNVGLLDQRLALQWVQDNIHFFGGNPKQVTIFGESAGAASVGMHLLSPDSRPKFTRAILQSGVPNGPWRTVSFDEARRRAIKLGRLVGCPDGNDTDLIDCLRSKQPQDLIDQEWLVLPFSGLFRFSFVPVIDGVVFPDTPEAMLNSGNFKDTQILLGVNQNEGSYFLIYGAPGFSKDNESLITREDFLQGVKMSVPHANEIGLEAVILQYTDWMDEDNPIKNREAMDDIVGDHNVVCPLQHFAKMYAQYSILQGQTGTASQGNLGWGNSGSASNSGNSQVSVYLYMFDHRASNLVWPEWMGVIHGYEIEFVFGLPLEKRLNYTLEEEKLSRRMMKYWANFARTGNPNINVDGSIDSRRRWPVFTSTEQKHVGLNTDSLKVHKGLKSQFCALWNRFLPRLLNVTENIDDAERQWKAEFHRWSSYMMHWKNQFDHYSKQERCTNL

**Q.** With `CCN1CC2=C(NC(=S)NC2c2ccc(Cl)cc2Cl)/C(=C/c2ccc(Cl)cc2Cl)C1` (stereo unspecified) as the compound, how does the IC50 [1] read?
**A.** Its IC50 is 3.61 µM.

**Q.** What about the Ratio IC50 [2] of the same compound?
**A.** The Ratio IC50 was 2.42.

**Q.** What about the IC50 [3] of the same compound?
**A.** The IC50 was 8.75 µM.

**Q.** What about the Ratio IC50 [4] of the same compound?
**A.** Its Ratio IC50 is 0.41.

**Q.** For `CCN1CC2=C(NC(=S)NC2c2ccccc2F)/C(=C/c2ccccc2F)C1` (stereo unspecified), which IC50 [1] is on record?
**A.** The IC50 was 4.48 µM.

**Q.** What about the Ratio IC50 [2] of the same compound?
**A.** Its Ratio IC50 is 1.24.

**Q.** And the IC50 [3]?
**A.** The IC50 was 5.54 µM.

**Q.** And the Ratio IC50 [4]?
**A.** The Ratio IC50 was 0.81.

**Q.** For `Cc1ccccc1/C=C1\CN(CCN2CCOCC2)CC2=C1NC(=S)NC2c1ccccc1C` (stereo unspecified), which IC50 [1] is on record?
**A.** The IC50 was 1.89 µM.

**Q.** What about the Ratio IC50 [2] of the same compound?
**A.** The Ratio IC50 was 4.31.

**Q.** What about the IC50 [3] of the same compound?
**A.** The IC50 was 8.15 µM.

**Q.** And the Ratio IC50 [4]?
**A.** The Ratio IC50 was 0.23.

**Q.** With `CCN1CC2=C(NC(=S)NC2c2ccc(Cl)cc2)/C(=C/c2ccc(Cl)cc2)C1` (stereo unspecified) as the compound, how does the IC50 [1] read?
**A.** The IC50 was 5.88 µM.

**Q.** What about the Ratio IC50 [2] of the same compound?
**A.** The Ratio IC50 was 0.22.

**Q.** And the IC50 [3]?
**A.** The IC50 was 1.29 µM.

**Q.** What about the Ratio IC50 [4] of the same compound?
**A.** The Ratio IC50 was 4.56.

**Q.** What does the source list for `CCN1CC2=C(NC(=S)NC2c2ccccc2)/C(=C/c2ccccc2)C1` (stereo unspecified)?
**A.** IC50 [1]: 4.2 µM; Ratio IC50 [2]: 0.22; IC50 [3]: 0.92 µM; Ratio IC50 [4]: 4.56

**Q.** For `CCN1CC2=C(NC(=S)NC2c2cccc([N+](=O)[O-])c2)/C(=C/c2cccc([N+](=O)[O-])c2)C1` (stereo unspecified), which IC50 [1] is on record?
**A.** The IC50 was 5.11 µM.

**Q.** And the Ratio IC50 [2]?
**A.** Its Ratio IC50 is 1.54.

**Q.** And the IC50 [3]?
**A.** The IC50 was 7.88 µM.

**Q.** What about the Ratio IC50 [4] of the same compound?
**A.** Its Ratio IC50 is 0.65.

**Q.** Which IC50 [1] does the source give for `S=C1NC2=C(CN(CCN3CCOCC3)C/C2=C\c2ccc(Cl)cc2)C(c2ccc(Cl)cc2)N1` (stereo unspecified) here?
**A.** Its IC50 is 4.28 µM.

**Q.** What about the Ratio IC50 [2] of the same compound?
**A.** Its Ratio IC50 is 1.28.

**Q.** And the IC50 [3]?
**A.** The IC50 was 5.49 µM.

**Q.** What about the Ratio IC50 [4] of the same compound?
**A.** The Ratio IC50 was 0.78.

**Q.** For `Fc1ccc(/C=C2\CN(CCN3CCOCC3)CC3=C2NC(=S)NC3c2ccc(F)cc2)cc1` (stereo unspecified), which IC50 [1] is on record?
**A.** Its IC50 is 3.41 µM.

**Q.** What about the Ratio IC50 [2] of the same compound?
**A.** The Ratio IC50 was 1.97.

**Q.** What about the IC50 [3] of the same compound?
**A.** Its IC50 is 6.72 µM.

**Q.** And the Ratio IC50 [4]?
**A.** The Ratio IC50 was 0.51.

**Q.** Which IC50 [1] does the source give for `Fc1ccccc1/C=C1\CN(CCN2CCOCC2)CC2=C1NC(=S)NC2c1ccccc1F` (stereo unspecified) here?
**A.** Its IC50 is 2.97 µM.

**Q.** And the Ratio IC50 [2]?
**A.** Its Ratio IC50 is 3.14.

**Q.** And the IC50 [3]?
**A.** The IC50 was 9.32 µM.

**Q.** What about the Ratio IC50 [4] of the same compound?
**A.** The Ratio IC50 was 0.32.

**Q.** Which IC50 [1] does the source give for `CCN1CC2=C(NC(=S)NC2c2ccc(F)cc2)/C(=C/c2ccc(F)cc2)C1` (stereo unspecified) here?
**A.** Its IC50 is 5.98 µM.

**Q.** What about the Ratio IC50 [2] of the same compound?
**A.** The Ratio IC50 was 0.36.

**Q.** And the IC50 [3]?
**A.** The IC50 was 2.07 µM.

**Q.** And the Ratio IC50 [4]?
**A.** Its Ratio IC50 is 2.76.

**Q.** For `S=C1NC2=C(CN(CCN3CCOCC3)C/C2=C\c2ccccc2Cl)C(c2ccccc2Cl)N1` (stereo unspecified), which IC50 [1] is on record?
**A.** The IC50 was 2.44 µM.

**Q.** And the Ratio IC50 [2]?
**A.** The Ratio IC50 was 2.77.

**Q.** And the IC50 [3]?
**A.** Its IC50 is 6.75 µM.

**Q.** What about the Ratio IC50 [4] of the same compound?
**A.** Its Ratio IC50 is 0.36.

**Q.** With `CCN1CC2=C(NC(=S)NC2c2ccccc2OC)/C(=C/c2ccccc2OC)C1` (stereo unspecified) as the compound, how does the IC50 [1] read?
**A.** Its IC50 is 8.13 µM.

**Q.** What about the Ratio IC50 [2] of the same compound?
**A.** Its Ratio IC50 is 0.61.

**Q.** And the IC50 [3]?
**A.** The IC50 was 4.92 µM.

**Q.** And the Ratio IC50 [4]?
**A.** Its Ratio IC50 is 1.65.

**Q.** Which IC50 [1] does the source give for `CCN1CC2=C(NC(=S)NC2c2ccc(C)cc2)/C(=C/c2ccc(C)cc2)C1` (stereo unspecified) here?
**A.** Its IC50 is 4.73 µM.

**Q.** And the Ratio IC50 [2]?
**A.** The Ratio IC50 was 1.06.

**Q.** And the IC50 [3]?
**A.** The IC50 was 5.02 µM.

**Q.** And the Ratio IC50 [4]?
**A.** Its Ratio IC50 is 0.94.

**Q.** What does the source list for `CCN1CC2=C(NC(=S)NC2c2ccccc2C)/C(=C/c2ccccc2C)C1` (stereo unspecified)?
**A.** IC50 [1]: 3.93 µM; Ratio IC50 [2]: 1.57; IC50 [3]: 6.17 µM; Ratio IC50 [4]: 0.64

**Q.** For `CCN1CC2=C(NC(=S)NC2c2ccccc2Cl)/C(=C/c2ccccc2Cl)C1` (stereo unspecified), which IC50 [1] is on record?
**A.** Its IC50 is 3.57 µM.

**Q.** What about the Ratio IC50 [2] of the same compound?
**A.** The Ratio IC50 was 2.3.

**Q.** And the IC50 [3]?
**A.** The IC50 was 8.22 µM.

**Q.** What about the Ratio IC50 [4] of the same compound?
**A.** Its Ratio IC50 is 0.43.

**Q.** Which IC50 [1] does the source give for `S=C1NC2=C(CN(CCN3CCOCC3)C/C2=C\c2ccc(Cl)cc2Cl)C(c2ccc(Cl)cc2Cl)N1` (stereo unspecified) here?
**A.** Its IC50 is 5.87 µM.

**Q.** And the Ratio IC50 [2]?
**A.** Its Ratio IC50 is 1.47.

**Q.** What about the IC50 [3] of the same compound?
**A.** The IC50 was 8.67 µM.

**Q.** What about the Ratio IC50 [4] of the same compound?
**A.** The Ratio IC50 was 0.68.

**Q.** Which IC50 [1] does the source give for `S=C1NC2=C(CN(CCN3CCOCC3)C/C2=C\c2ccccc2)C(c2ccccc2)N1` (stereo unspecified) here?
**A.** The IC50 was 3.23 µM.

**Q.** And the Ratio IC50 [2]?
**A.** Its Ratio IC50 is 1.39.

**Q.** What about the IC50 [3] of the same compound?
**A.** The IC50 was 4.49 µM.

**Q.** And the Ratio IC50 [4]?
**A.** The Ratio IC50 was 0.72.

**Q.** Which IC50 [1] does the source give for `Cc1ccc(/C=C2\CN(CCN3CCOCC3)CC3=C2NC(=S)NC3c2ccc(C)cc2)cc1` (stereo unspecified) here?
**A.** Its IC50 is 3.58 µM.

**Q.** What about the Ratio IC50 [2] of the same compound?
**A.** Its Ratio IC50 is 2.

**Q.** And the IC50 [3]?
**A.** Its IC50 is 7.16 µM.

**Q.** What about the Ratio IC50 [4] of the same compound?
**A.** The Ratio IC50 was 0.5.

**Q.** With `COc1ccccc1/C=C1\CN(CCN2CCOCC2)CC2=C1NC(=S)NC2c1ccccc1OC` (stereo unspecified) as the compound, how does the IC50 [1] read?
**A.** Its IC50 is 5.93 µM.

**Q.** What about the Ratio IC50 [2] of the same compound?
**A.** Its Ratio IC50 is 1.42.

**Q.** What about the IC50 [3] of the same compound?
**A.** The IC50 was 8.39 µM.

**Q.** And the Ratio IC50 [4]?
**A.** Its Ratio IC50 is 0.71.
